# Screens: PubChem, Broad Institute
# IDH1 mut inh = inhibitors of IDH1 R132H reductase, primary screen, biochemical, plate reader, single point | 0.18% of 70,000 active | AID 624101, 2012 | diaphorase/resazurin fluorescence, 60 min | inhibition, % at 10 µM; in the data active = inhibition above about 34%; inconclusive = no clear call, values can overlap the other calls; inactive = below about 11%;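 note: 0% = DMSO and 100% = no enzyme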
# Target sequence (O75874 whole entry R132H): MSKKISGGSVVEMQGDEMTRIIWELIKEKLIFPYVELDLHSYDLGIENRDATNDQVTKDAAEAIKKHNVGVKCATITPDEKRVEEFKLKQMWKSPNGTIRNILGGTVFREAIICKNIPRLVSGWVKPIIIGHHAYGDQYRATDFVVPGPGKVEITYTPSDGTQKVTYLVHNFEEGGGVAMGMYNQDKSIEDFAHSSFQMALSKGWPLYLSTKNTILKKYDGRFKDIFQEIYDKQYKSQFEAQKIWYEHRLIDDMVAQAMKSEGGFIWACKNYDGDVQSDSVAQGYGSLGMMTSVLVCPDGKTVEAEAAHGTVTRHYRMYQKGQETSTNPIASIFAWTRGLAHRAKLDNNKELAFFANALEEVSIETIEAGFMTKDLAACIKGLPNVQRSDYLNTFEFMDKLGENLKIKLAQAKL
# T cruzi growth-1 = T. cruzi intracellular proliferation inhibitors, primary screen, cell-based, beta-gal Tulahuen parasites, NIH3T3 host, luminescence. T. cruzi beta-gal in NIH3T3, GalScreen luminescence, 90 h. AID 624255, 2012. inhibition, % at 8.34 µM. 5.9% of 77,000 active;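 active = mean inhibition above about 93%, with at least 55% of replicates each passing it, limit read from the data, passing the limit was not always enough; inconclusive = only one of those two conditions holds; inactive = neither condition holds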
# KDM4C inh = inhibitors of GASC-1 (KDM4C) histone demethylase, primary screen, biochemical, single concentration HTS. inhibition, % at 12.5 µM. Lysine-specific demethylase 4C (Homo sapiens), Q9H3R0. GST-KDM4C 2-372, H3K9me3 peptide, LANCE TR-FRET. AID 720574, 2013. 0.15% of 96,000 active;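 active = mean replicate inhibition above about 25%, with at least 55% of replicates also reaching it, limit read from the data, passing the limit was not always enough; inconclusive = only one of those two conditions met; inactive = neither condition met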
#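 Material: GST-tagged GASC-1 (JMJD2C) catalytic fragment, aa 2-372. Input: enzyme final amount 10 nM. Medium: HEPES buffer, pH 7.5, plus ascorbate. Reagent: H3K9me3 peptide substrate, Fe(II), 2-oxoglutarate. Doses: single dose. Times: reaction 30 min RT, detection step 1 h RT. Measured by: LANCE TR-FRET. Evaluation: Fall in 671/618 emission ratio as inhibition.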
# Pf Dd2 growth = P. falciparum Dd2 growth inhibitors, primary screen, SYBR Green fluorescence, single dose replicates | 72 h; hits give low values | activity change, % at 10 µM | 2.3% of 94,000 active | AID 1159554, 2015; in the data active = activity change below about -80%; inconclusive = no clear call, values can overlap the other calls
# T cruzi growth-2 = T. cruzi intracellular proliferation inhibitors, confirmation, cell-based, NIH3T3 host, beta-gal parasite, luminescence, cherry-pick; inhibition, % at 8.35 µM; T. cruzi beta-gal in NIH3T3, GalScreen luminescence, 90 h; shares compounds with T cruzi growth-1; 72% of 5,600 active; AID 651739, 2012;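 active = mean replicate inhibition above about 95% and at least 55% of replicates individually reaching it, limit read from the data; inconclusive = only one of the two criteria is met; inactive = neither criterion is met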
# T cruzi growth-3 = inhibitors of intracellular T. cruzi replication, confirmation, NIH3T3 host cells, beta-gal parasites, cherry-pick, set 2; shares compounds with T cruzi growth-1; T. cruzi beta-gal in NIH3T3, GalScreen luminescence, 90 h; inhibition, % at 2.09 µM; 21% of 5,600 active; AID 651740, 2012;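 active = mean inhibition above about 95%, with at least 55% of replicates also reaching it, limit read from the data; inconclusive = meets just one of the two conditions; inactive = meets neither condition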;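 note: plate controls were neutral control median for no effect and positive control median for full effect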
# 3T3 cytotox = cytotoxicity in mouse NIH/3T3 fibroblasts, confirmation, cytotoxicity control for T. cruzi proliferation inhibitor project, cell-based, cherry-pick, single point. shares compounds with T cruzi growth-1. NIH/3T3 viability, CellTiter-Glo ATP luminescence, 90 h. cytotoxicity (signal decrease), % at 8.35 µM. 14% of 5,600 active. AID 651742, 2012;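 active = mean signal decrease across replicates above about 35% based on untreated-well scatter, with enough replicates individually passing, limit read from the data; inconclusive = no rule stated though some were filed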;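 note: 0% = median of neutral control wells and 100% = median of positive control wells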
# 3T3 cytotox 2 = NIH/3T3 fibroblast cytotoxicity, confirmation, cytotoxicity control, cell-based, cherry-pick, single point, set 2; inhibition, % at 24.9 µM; 56% of 5,600 active; NIH/3T3 viability, CellTiter-Glo ATP luminescence, 90 h; AID 651744, 2012; shares compounds with T cruzi growth-1;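 active = mean loss of cell viability signal at or above a set limit, and enough replicates individually reaching it; inconclusive = meets only the mean limit or only the replicate share; inactive = meets neither condition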;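 note: 0% = median of neutral control wells and 100% = median of positive control wells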
# * hit, by the source's call; ? = inconclusive; . = no result shown; ! = a repeat was not active. This is a sample that favours compounds with a hit; in the whole collection about 5.8% have one here.
SMILES,IDH1 mut inh,T cruzi growth-1,KDM4C inh,Pf Dd2 growth,T cruzi growth-2,T cruzi growth-3,3T3 cytotox,3T3 cytotox 2
C[C@H](CO)N1C[C@H](C)[C@@H](CN(C)Cc2ccc(-c3ccccc3)cc2)Oc2ccc(NC(=O)C3CCCCC3)cc2C1=O,.,41.5,-0.9,-3.6,.,.,.,.
CC(C)NC(=O)N1CCCCN2[C@H](CO)[C@@H](c3ccc(C#Cc4ccccc4)cc3)[C@H]2C1,.,103.2*,-1.8,-1.6,100.9*,71.9,22.8,102.3*
COc1cccc(NC(=O)N(C)C[C@@H]2Oc3cc(C#Cc4ccc(F)cc4)ccc3S(=O)(=O)N([C@H](C)CO)C[C@@H]2C)c1,2.3,117.5*,5.6,-89.8*,98.8*,110.7*,49.9*,37.6*
C[C@@H]1CN([C@@H](C)CO)S(=O)(=O)c2ccc(C3=CCCCC3)cc2O[C@@H]1CN(C)Cc1ccccc1,-0.9,122.3*,-0.4,-70.9,99.9*,117.0*,27.0,105.6*
CCCNC(=O)[C@H]1[C@H](CO)[C@H]2Cn3c(ccc(/C=C/c4ccccc4)c3=O)[C@@H]1N2C(=O)C1CCC1,.,-9.6,-2.2,-4.6,.,.,.,.
CCCNC(=O)N1CC[C@@H]2[C@H]1c1cc(-c3ccccc3)ccc1N(C)[C@H]2CO,.,?,3.7,-4.2,108.1*,103.9*,8.4,11.5
COc1ccc(S(=O)(=O)N(C)C[C@@H]2OCCCC[C@H](C)Oc3ccc(NS(=O)(=O)c4ccc(Cl)cc4)cc3C(=O)N([C@@H](C)CO)C[C@H]2C)cc1,0.8,.,-1.4,-25.0,.,.,.,.
C[C@@H]1CN([C@H](C)CO)S(=O)(=O)c2ccc(C#Cc3cccnc3)cc2O[C@H]1CN(C)C,0.2,15.7,-0.6,-25.0,.,.,.,.
COc1ccc(Br)cc1/C=N/NC(=O)CCCCC(=O)NO,0.6,.,.,.,.,.,.,.
C[C@@H]1CCCCO[C@H](CN(C)C(=O)c2ccccc2)[C@@H](C)CN([C@H](C)CO)C(=O)c2cc(NC(=O)Nc3ccc(C(F)(F)F)cc3)ccc2O1,-2.3,?,0.4,1.1,105.8*,59.0,4.8,32.9*
COc1ccc(NC(=O)Nc2ccc3c(c2)C(=O)N([C@H](C)CO)C[C@@H](C)[C@@H](CN(C)S(=O)(=O)c2ccc(OC)cc2)O3)cc1,-1.0,16.0,2.6,24.0,.,.,.,.
C[C@@H]1CN([C@H](C)CO)C(=O)c2cc(NC(=O)Nc3ccc4c(c3)OCO4)ccc2O[C@@H](C)CCCCO[C@@H]1CN(C)C(=O)C1CCCCC1,-1.1,18.2,-1.1,-77.6,.,.,.,.
COc1ccc(C#Cc2ccc3c(c2)O[C@H](CN(C)S(=O)(=O)c2ccccc2F)[C@H](C)CN([C@@H](C)CO)S3(=O)=O)cc1,-0.1,.,-6.7,-68.9,.,.,.,.
C[C@H](CO)N1C[C@H](C)[C@@H](CN(C)C(=O)Nc2ccc(F)cc2)OCCCC[C@H](C)Oc2ccc(NC(=O)CCCN(C)C)cc2C1=O,.,5.5,2.4,41.2,.,.,.,.
CO[C@H]1CN(C)C(=O)c2ccc(NC(=O)C3CC3)cc2OC[C@H](C)N(C(=O)c2cccnc2)C[C@@H]1C,0.2,112.1*,1.4,28.8,-186.2,22.0,-6.6,-17.4
Cc1ccc2c(c1)c(-c1ccccc1)c(-c1ccccc1)n2CC(O)CN1CCN(CCO)CC1 (stereo unspecified),-0.8,.,.,.,.,.,.,.
C[C@@H]1CN([C@@H](C)CO)S(=O)(=O)c2ccc(C#CC3CCCCC3)cc2O[C@@H]1CN(C)Cc1cccnc1,.,101.5*!,1.3,-74.2,112.7*,86.6,50.8*,104.7*
OC[C@@H]1[C@@H](c2ccc(C#CC3(O)CCCC3)cc2)[C@H]2CN(Cc3cccnc3)CCCCN12,.,118.8*,-0.4,7.0,79.8,36.0,12.9,23.2
COc1ccccc1CNC(=O)C[C@H]1C[C@@H]2c3cc(NC(=O)Nc4ccc(C(F)(F)F)cc4)ccc3O[C@@H]2[C@@H](CO)O1,1.0,140.5*,-2.6,?,110.4*,100.6*,0.2,14.1
C[C@H]1CN([C@@H](C)CO)C(=O)Cc2cc(NS(=O)(=O)c3ccccc3)ccc2O[C@H]1CN(C)S(=O)(=O)c1cccs1,-0.5,3.7,0.9,-30.9,.,.,.,.
C[C@@H]1CCCCO[C@H](CN(C)S(=O)(=O)c2ccc(F)cc2)[C@H](C)CN([C@H](C)CO)C(=O)c2cc(NC(=O)C3CCCCC3)ccc2O1,-1.6,?,-0.1,-78.6,111.9*,60.1,-4.7,10.8
COCC(=O)N1[C@@H](C#N)[C@@H](c2ccc(C#CCC3CCCC3)cc2)[C@@H]1CO,.,?,-1.3,-21.1,99.0*,89.6,16.5,102.7*
CN(C)CC#Cc1ccc([C@@H]2[C@@H](CO)N3CCCCN(C(=O)Nc4cc(F)ccc4F)C[C@H]23)cc1,.,100.3*,3.8,-3.7,?,44.6,7.9,28.1*
COc1cccc(NC(=O)N(C)C[C@@H]2Oc3cc(-c4ccccc4F)ccc3S(=O)(=O)N([C@@H](C)CO)C[C@H]2C)c1,-2.7,68.1,-0.9,-13.8,.,.,.,.
Cc1ccc(-c2ccc3c(c2)O[C@@H](CN(C)C(=O)Nc2ccc(F)cc2)[C@H](C)CN([C@@H](C)CO)S3(=O)=O)cc1,.,119.1*,-3.6,-4.5,95.3*,42.1,43.2*,35.3*
CCCNC(=O)Nc1ccc2c(c1)C(=O)N(C)C[C@@H](OC)[C@H](C)CN(C(=O)C1CCCC1)[C@H](C)CO2,-0.2,12.6,0.2,.,.,.,.,.
C[C@@H]1CN([C@H](C)CO)S(=O)(=O)c2ccc(-c3cccc(C#N)c3)cc2O[C@@H]1CN(C)C(=O)Nc1cc(F)ccc1F,.,.,-2.9,-32.1,.,.,.,.
